Each block holds one molecule with its values, some of them ahead of it.
Assays:
CYP2D6 = CYP2D6 (Homo sapiens, UniProt P10635); experiment: (§1) Inhibition of human CYP2D6 at 5 uM; assay type: ADME
Substance-P receptor = Substance-P receptor (Homo sapiens, UniProt P25103); experiment: Displacement of [3H]SP from NK1 receptor in human IM9 cells
[1] = Oral bioavailability in dog at 5 mg/kg; assay type: ADME, organism-based, Canis lupus familiaris; conditions: in vivo
How it was run: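 Dogs were dosed orally at 5 mg/kg as a water solution. Oral bioavailability was determined.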

Mustela putorius furo [2] = experiment: Antiemetic activity against cisplatin-induced emesis in ferrets at 0.1 mg/kg, sc; assay type: functional; conditions: route subcutaneous
How it was run: (§2)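 Ferrets were given the test compound sc 30 min before cisplatin (10 mg/kg, ip). Retching and vomiting/gagging episodes were counted against vehicle control. Groups were n = 4–5, data are mean ± SEM, and Student's t-test was used. Results are given as ED90 (mg/kg, sc) or as % inhibition at the stated dose.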

Gerbillinae [3] = experiment: Inhibition of [Sar9, Met(O2)11]SP-induced foot tapping in sc dosed gerbil
Liver microsomes = experiment: Metabolic stability in human liver microsome assessed as ratio of half life between CYP2D6-deficient microsome and CYP2D6-deficient microsome with addition of exogenous CYP2D6; assay type: ADME
How it was run: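 Half-lives were measured in CYP2D6-deficient human liver microsomes with and without added exogenous CYP2D6. The value is the ratio of the half-life without CYP2D6 to the half-life with it.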

Mustela putorius furo [4] = experiment: Antiemetic activity against cisplatin-induced emesis in ferrets at 0.3 mg/kg, sc; assay type: functional; conditions: route subcutaneous; how it was run: as §2
Gerbillinae [5] = experiment: Inhibition of [Sar9, Met(O2)11]SP-induced foot tapping in gerbil at 0.1 mg/kg, sc relative to CP-122721
Cytochrome P450 2D6 [6] = biological target: T1, Cytochrome P450 2D6 (Homo sapiens, UniProt P10635); experiment: as §1; assay type: ADME; conditions: 5 µM
Gerbillinae [7] = experiment: Inhibition of [Sar9, Met(O2)11]SP-induced foot tapping in gerbil at 1 mg/kg, sc relative to CP-122721; conditions: dose 1 mg/kg, route subcutaneous; for inhibition in vivo at 1 mg/kg: Gerbillinae, sc
Cytochrome P450 2D6 [8] = biological target: T1, Cytochrome P450 2D6; experiment: Binding affinity to human CYP2D6 using bufuralol as substrate; assay type: ADME
Mustela putorius furo [9] = experiment: Antiemetic activity against cisplatin-induced emesis in sc dosed ferrets; assay type: functional, organism-based; conditions: for ED90: Mustela putorius, sc, read-out: ED90; how it was run: as §2
[10] = substrate: COc1cc2c(cc1CN[C@H]1CCCN[C@H]1c1ccccc1)[C@](C)(C(F)(F)F)OCC2; experiment: Activity of CYP2D6 for hydroxylation in human liver microsomes; assay type: ADME, Microsome
[11] = substrate: COc1cc2c(cc1CN[C@H]1CCCN[C@H]1c1ccccc1)[C@](C)(C(F)(F)F)OCC2; experiment: Activity of CYP2D6 for N-dealkylation in human liver microsomes; assay type: ADME, Microsome
[12] = dose 0.1 mg/kg, route subcutaneous

Chain of Substance-P receptor (P25103 whole entry): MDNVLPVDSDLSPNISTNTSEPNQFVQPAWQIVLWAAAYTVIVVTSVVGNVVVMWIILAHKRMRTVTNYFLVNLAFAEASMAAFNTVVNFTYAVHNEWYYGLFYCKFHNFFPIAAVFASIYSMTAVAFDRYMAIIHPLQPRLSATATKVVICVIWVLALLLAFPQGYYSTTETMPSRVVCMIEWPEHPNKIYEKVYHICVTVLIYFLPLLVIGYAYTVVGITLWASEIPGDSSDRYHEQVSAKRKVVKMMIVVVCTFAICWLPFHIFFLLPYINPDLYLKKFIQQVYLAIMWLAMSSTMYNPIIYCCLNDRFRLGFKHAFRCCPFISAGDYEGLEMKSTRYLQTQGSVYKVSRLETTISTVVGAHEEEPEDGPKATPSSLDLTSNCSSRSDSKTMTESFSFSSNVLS

inhibition at 5 µM (CYP2D6): 85.4%
IC50 (Substance-P receptor): < 0.1 nM
Molecule: COc1cc2c(cc1CN[C@H]1CCCN[C@H]1c1ccccc1)C(C(F)(F)F)CCC2 (mixture of isomers; 18)

Molecule: COc1cc2c(cc1CN[C@H]1CCCN[C@H]1c1ccccc1)[C@](C)(C(F)(F)F)OCC2.O
bioavailability [1]: 9.8%

inhibition at 5 µM (CYP2D6): 46.6%
IC50 (Substance-P receptor): 0.7 nM
Ratio (Liver microsomes): 1.83
Molecule: COc1ccc(C(F)C(F)(F)F)cc1CN[C@H]1CCCN[C@H]1c1ccccc1 (mixture of isomers)
inhibition in vivo at 0.1 mg/kg (Mustela putorius furo [2]): 97%
ED50 (Gerbillinae [3]): 0.16 mg/kg
inhibition in vivo at 0.3 mg/kg (Mustela putorius furo [4]): 97%

inhibition (INH) (Cytochrome P450 2D6 [6]): 90%
IC50 (Substance-P receptor): 0.34 nM
Molecule: COc1cc2c(cc1CN[C@H]1CCCN[C@H]1c1ccccc1)C(C)(C(F)(F)F)CCC2 (mixture of isomers; 22)
inhibition (INH) (Gerbillinae [5]; [12]): 26%
inhibition (INH) (Gerbillinae [7]): 87%

Ki (Cytochrome P450 2D6 [8]): 120 nM
IC50 (Substance-P receptor): < 0.1 nM
Ratio (Liver microsomes): 1.8
Molecule: COc1cc2c(cc1CN[C@H]1CCCN[C@H]1c1ccccc1)C(C)(C(F)(F)F)CCC2 (mixture of isomers; 21)
inhibition (INH) (Gerbillinae [5]; [12]): 86%
inhibition (INH) (Gerbillinae [7]): 91%
inhibition in vivo at 0.1 mg/kg (Mustela putorius furo [2]): 97%

IC50 (Substance-P receptor): 0.21 nM
Ratio (Liver microsomes): 1.58
Molecule: COc1cc2c(cc1CN[C@H]1CCCN[C@H]1c1ccccc1)C(C)(C(F)(F)F)CCC2 (mixture of isomers; 19)
inhibition (INH) (Gerbillinae [5]; [12]): 21%
inhibition (INH) (Gerbillinae [7]): 85%

IC50 (Substance-P receptor): < 0.1 nM
Molecule: COc1ccc(C(C)(F)C(F)(F)F)cc1CN[C@H]1CCCN[C@H]1c1ccccc1 (mixture of isomers)
inhibition in vivo at 0.1 mg/kg (Gerbillinae [5]; Gerbillinae, sc, dose 0.1 mg/kg, route subcutaneous): 30%
inhibition in vivo at 1 mg/kg (Gerbillinae [7]): 57%

inhibition at 5 µM (CYP2D6): 66.4%
IC50 (Substance-P receptor): < 0.1 nM
Molecule: COc1cc2c(cc1CN[C@H]1CCCN[C@H]1c1ccccc1)C(C(F)(F)F)OC2 (mixture of isomers)
% inhibition at 0.1 mg/kg (Gerbillinae [5]; Gerbillinae, sc): 84%
inhibition in vivo at 0.1 mg/kg (Mustela putorius furo [2]): 99%

inhibition (INH) (Cytochrome P450 2D6 [6]): 73%
Ki (Cytochrome P450 2D6 [8]): 660 nM
IC50 (Substance-P receptor): < 0.1 nM
Ratio (Liver microsomes): 2.1
Molecule: COc1cc2c(cc1CN[C@H]1CCCN[C@H]1c1ccccc1)C(C)(C(F)(F)F)OC2 (mixture of isomers; 15)
inhibition (INH) (Gerbillinae [7]): 77%
ED100 (Mustela putorius furo [9]): 0.3 mg/kg
ED90 (Mustela putorius furo [9]): 0.05 mg/kg

inhibition at 5 µM (CYP2D6): 92.9%
IC50 (Substance-P receptor): < 0.1 nM
Molecule: COc1ccc(C(OC)C(F)(F)F)cc1CN[C@H]1CCCN[C@H]1c1ccccc1 (mixture of isomers)
inhibition in vivo at 1 mg/kg (Gerbillinae [7]): 67%

inhibition (INH) (Cytochrome P450 2D6 [6]): 42%
IC50 (Substance-P receptor): < 0.1 nM
Molecule: COc1cc2c(cc1CN[C@H]1CCCN[C@H]1c1ccccc1)C(C)(C(F)(F)F)CCC2 (mixture of isomers; 20)
inhibition (INH) (Gerbillinae [5]; [12]): 0%
inhibition (INH) (Gerbillinae [7]): 65%

inhibition (INH) (Cytochrome P450 2D6 [6]): 41.8%
IC50 (Substance-P receptor): < 0.1 nM
Molecule: COc1cc2c(cc1CN[C@H]1CCCN[C@H]1c1ccccc1)C(C)(C(F)(F)F)OC2 (mixture of isomers; 14)
inhibition (INH) (Gerbillinae [5]; [12]): 15%
inhibition (INH) (Gerbillinae [7]): 69%

inhibition at 5 µM (CYP2D6): 43.1%
Ki (Cytochrome P450 2D6 [8]): 2100 nM
IC50 (Substance-P receptor): < 0.1 nM
Ratio (Liver microsomes): 2
Molecule: COc1ccc(C(C(F)(F)F)C(F)(F)F)cc1CN[C@H]1CCCN[C@H]1c1ccccc1
ED50 (Gerbillinae [3]): 0.33 mg/kg
ED100 (Mustela putorius furo [9]): 0.9 mg/kg
ED90 (Mustela putorius furo [9]): 0.48 mg/kg

IC50 (Substance-P receptor): 0.34 nM
Molecule: COc1cc2c(cc1CN[C@H]1CCCN[C@H]1c1ccccc1)[C@@](C)(C(F)(F)F)OCC2

B1: Cytochrome P450 2D6 (Homo sapiens) (protein)
chain: MGLEALVPLAVIVAIFLLLVDLMHRRQRWAARYPPGPLPLPGLGNLLHVDFQNTPYCFDQLRRRFGDVFSLQLAWTPVVVLNGLAAVREALVTHGEDTADRPPVPITQILGFGPRSQGVFLARYGPAWREQRRFSVSTLRNLGLGKKSLEQWVTEEAACLCAAFANHSGRPFRPNGLLDKAVSNVIASLTCGRRFEYDDPRFLRLLDLAQEGLKEESGFLREVLNAVPVLLHIPALAGKVLRFQKAFLTQLDELLTEHRMTWDPAQPPRDLTEAFLAEMEKAKGNPESSFNDENLRIVVADLFSAGMVTTSTTLAWGLLLMILHPDVQRRVQQEIDDVIGQVRRPEMGDQAHMPYTTAVIHEVQRFGDIVPLGVTHMTSRDIEVQGFRIPKGTTLITNLSSVLKDEAVWEKPFRFHPEHFLDAQGHFVKPEAFLPFSAGRRACLGEPLARMELFLFFTSLLQHFSFSVPTGQPRPSHHGVFAFLVSPSPYELCAVPR
Km [10]: 16.6 µM
Km [11]: 2.3 µM

Reference: ChEMBL document CHEMBL1155909, “Discovery and stereoselective synthesis of the novel isochroman neurokinin-1 receptor antagonist 'CJ-17,493'” (Bioorg Med Chem, 2008)
